Source: ChEMBL document CHEMBL1156938, “Synthesis and in vitro biological evaluation of carbonyl group-containing inhibitors of vesicular acetylcholine transporter” (J Med Chem, 2010)

Tests used:
[1] = Displacement of [3H]DTG from sigma 2 receptor in rat liver membrane homogenates after 2 hrs by liquid scintillation counting; format: cell membranes
Outline: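 Rat liver membranes (~300 μg protein) with ~5 nM [3H]DTG plus 1 μM (+)-pentazocine to mask σ1 sites, 2 h at room temperature. Compounds were diluted in pH 7.4 Tris-HCl/NaCl/EDTA buffer. Nonspecific binding taken with 10 μM haloperidol, then filtration and scintillation counting. IC50 from one-site regression. Ki by Cheng-Prusoff (Kd 30.73 nM), mean ± SEM.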

[2] = biological target: T1, Vesicular acetylcholine transporter (Torpedo californica, UniProt P81721); test: Displacement of [3H]vesamicol from VAChT in Torpedo californica cholinergic synaptic vesicles; parameters: species or system Tetronarce californica
T1 sequence (P81721 whole entry): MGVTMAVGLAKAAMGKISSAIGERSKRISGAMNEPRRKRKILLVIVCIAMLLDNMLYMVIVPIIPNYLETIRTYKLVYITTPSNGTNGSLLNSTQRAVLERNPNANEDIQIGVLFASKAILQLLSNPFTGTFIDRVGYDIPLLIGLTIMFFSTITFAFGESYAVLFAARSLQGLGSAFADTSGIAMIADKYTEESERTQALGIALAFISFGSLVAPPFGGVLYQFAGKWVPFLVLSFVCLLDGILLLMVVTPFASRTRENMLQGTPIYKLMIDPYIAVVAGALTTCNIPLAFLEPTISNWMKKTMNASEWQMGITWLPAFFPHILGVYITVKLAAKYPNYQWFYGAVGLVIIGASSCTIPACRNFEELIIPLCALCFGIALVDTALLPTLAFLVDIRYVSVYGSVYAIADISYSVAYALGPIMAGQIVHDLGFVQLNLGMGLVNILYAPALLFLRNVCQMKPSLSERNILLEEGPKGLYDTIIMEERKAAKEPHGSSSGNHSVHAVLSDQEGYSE
Outline: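 Compounds tested as hydrochlorides. Averaged data fit by regression to a rectangular hyperbola to give Ki. Each compound assayed independently at least two times; Ki reported as mean ± SEM from at least three experiments.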

[3] = biological target: Sigma non-opioid intracellular receptor 1 (Cavia porcellus, UniProt Q60492); test: Displacement of [3H](+)-pentazocine from sigma 1 receptor in guinea pig brain membrane homogenates after 90 mins by liquid scintillation counting; format: cell membranes
Chain of Sigma non-opioid intracellular receptor 1 (Q60492 whole entry): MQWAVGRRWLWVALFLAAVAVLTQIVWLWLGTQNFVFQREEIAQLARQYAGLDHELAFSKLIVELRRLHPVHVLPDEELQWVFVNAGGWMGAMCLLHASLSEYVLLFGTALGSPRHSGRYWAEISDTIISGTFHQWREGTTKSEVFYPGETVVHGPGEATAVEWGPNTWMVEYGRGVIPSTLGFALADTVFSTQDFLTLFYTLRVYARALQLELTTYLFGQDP
Outline: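 Compounds dissolved in DMF, DMSO or ethanol, then diluted in 50 mM Tris-HCl, 150 mM NaCl, 100 mM EDTA, pH 7.4. Guinea pig brain membranes (~300 μg protein) with ~5 nM [3H](+)-pentazocine, 90 min at room temperature. Nonspecific binding taken with 10 μM haloperidol. Filtered and counted. IC50 from one-site nonlinear fit. Ki by Cheng-Prusoff (Kd 7.89 nM), mean ± SEM.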

[4] = Selectivity ratio of for sigma 2 receptor in rat liver membrane homogenates to Ki for VAChT in Torpedo californica cholinergic synaptic vesicles; format: cell membranes
Outline: (§1)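 Index calculated as Ki(σ1 or σ2)/Ki(VAChT). […] Averaged data were fit to a rectangular hyperbola, and each compound was assayed independently at least twice. σ Ki values come from the radioligand binding assays in guinea pig brain (σ1) and rat liver (σ2) membranes.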

[5] = Selectivity ratio of Ki for sigma 1 receptor in guinea pig brain membrane homogenates to Ki for VAChT in Torpedo californica cholinergic synaptic vesicles; format: cell membranes; outline: as §1

Compound	Ki [1] [nM]	Ki [2] [nM]	Ki [3] [nM]	Ratio Ki [4]	Ratio Ki [5]
Nc1cccc2c1C[C@@H](N1CCC(C(=O)c3cccs3)CC1)[C@H](O)C2	> 1000	4.9	> 1000		
O=C(c1ccc(Br)s1)C1CCN([C@@H]2Cc3ccccc3C[C@H]2O)CC1 (relative stereo)	72	0.54	129	133	239
Nc1cccc2c1C[C@@H](O)[C@H](N1CCC(C(=O)c3ccc(F)cc3)CC1)C2	353	7.6	497	46.4	65.4
Nc1cccc2c1C[C@@H](O)[C@H](N1CCC(C(=O)c3ccc(Br)s3)CC1)C2	121	29.4	483	4.1	16.4
O=C(c1ccc(F)cc1)C1CCN([C@@H]2CCCC[C@H]2O)CC1	113	423	303	0.3	0.7
O=C(c1ccccc1)C1(c2ccccc2)CCN([C@@H]2Cc3ccccc3C[C@H]2O)CC1 (relative stereo)		1.64			
O=C(c1ccc(Br)cc1)C1CCN([C@@H]2CCCC[C@H]2O)CC1	30.1	51.4	15.9	0.6	0.3
O=C(c1ccccc1)C1(c2ccccc2)CCN([C@@H]2CCCC[C@H]2O)CC1		68.5			
O=C(C1CCN([C@@H]2Cc3ccccc3C[C@H]2O)CC1)N1CCCCC1 (relative stereo)	> 1000	31	> 1000		
Nc1cccc2c1C[C@@H](N1CCC(C(=O)c3ccc(Br)cc3)CC1)[C@H](O)C2	> 1000	0.53	395	> 1890	746
Nc1cccc2c1C[C@@H](N1CCC(C(=O)N3CCCCC3)CC1)[C@H](O)C2		89.5			
O[C@@H]1CCCC[C@H]1N1CCC(c2ccccc2)CC1 [VESAMICOL]	34.5				
O=C(c1cccs1)C1CCN([C@@H]2CCCC[C@H]2O)CC1		763			
Nc1cccc2c1C[C@@H](N1CCC(C(=O)c3ccc(F)cc3)CC1)[C@H](O)C2	> 1000	2.4	> 1000		
O=C(Cc1ccccc1)C1(c2ccccc2)CCN([C@@H]2Cc3ccccc3C[C@H]2O)CC1 (relative stereo)		1.38			
O=C(c1ccc(Br)s1)C1CCN([C@@H]2CCCC[C@H]2O)CC1	35.7	46.8	29.5	0.8	0.6
Nc1cccc2c1C[C@@H](O)[C@H](N1CCC(C(=O)c3cccs3)CC1)C2	> 1000	134	> 1000		
Nc1cccc2c1C[C@@H](N1CCC(C(=O)c3ccc(Br)s3)CC1)[C@H](O)C2	> 1000	0.41	> 1000		
CCOC(=O)C1CCN([C@@H]2Cc3ccccc3C[C@H]2O)CC1 (relative stereo)	> 1000	68.5	> 1000		
O=C(c1ccc(I)s1)C1CCN([C@@H]2Cc3ccccc3C[C@H]2O)CC1 (relative stereo)	344	0.66	194	522	294
O=C(C1CCN([C@@H]2Cc3ccccc3C[C@H]2O)CC1)N1CCC(Cc2ccccc2)CC1 (relative stereo)	> 1000	2.4	19.9		8.3
O=C(c1ccc(I)s1)C1CCN([C@@H]2CCCC[C@H]2O)CC1	48.9	560	9.39	0.1	0.02
O=C(C1CCN([C@@H]2Cc3ccccc3C[C@H]2O)CC1)N1CCN(Cc2ccccc2)CC1 (relative stereo)	> 1000	2.08	118		56.8
O=C(c1ccc(F)cc1)C1(c2ccccc2)CCN([C@@H]2Cc3ccccc3C[C@H]2O)CC1		1.83			
O=C(c1ccccc1)C1CCN([C@@H]2CCCC[C@H]2O)CC1	341	650	281	0.5	0.4
O=C(c1cccs1)C1CCN([C@@H]2Cc3ccccc3C[C@H]2O)CC1 (relative stereo)		5			
Nc1cccc2c1C[C@@H](O)[C@H](N1CCC(C(=O)N3CCCCC3)CC1)C2		447			
O=C(C1CCN([C@@H]2Cc3ccccc3C[C@H]2O)CC1)N1CCC(c2ccccc2)CC1 (relative stereo)	> 1000	2.07	50.2		24.3
